The labels stand for the following.
B1: tRNA (parent)
chain: GUUCCGUUGGCGUAAUGGUAACGCGUCUCCCUCCUAAGGAGAAGACUGCGGGUUCGAGUCCCGUACGGAACG

This sample holds only a part of the variants without activity.

In this data set the parent is B1. Briefly: yeast fitness relative to wild type (ratio to wild type); higher = fitter; tRNA-Arg(CCU), competitive growth, 37 C, YPD. In short, it runs like this:
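Changes in genotype frequencies gave Darwinian fitness relative to wild type. Frequencies were read by 100-nucleotide paired-end sequencing of gene amplicons before and after pooled Saccharomyces cerevisiae strains, carrying tRNA-Arg(CCU) gene variants at the native locus, were competed in YPD at 37°C for 24 hours in six replicates. A genotype was kept only with ≥ 100 starting reads, and estimates < 0.5 were set to 0.5.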
In the case of G10C A37G G52A C55G G58A, the yeast fitness was at most 0.5.
The figure for G10A U16A G38C G41C A65G is at most 0.5; for G10A U59C G68C it is at most 0.5; for G10A G17A C31G it is at most 0.5.
Turning to G10C C11U C27G A42G C55U, the yeast fitness was 0.785.
The figure for G10A C31G is 0.651; for G10A G17A C66G it is 0.623; for G10C C24A C30G A40G U47G C55U it is at most 0.5.
Regarding G10A C30U U47A, the yeast fitness is at most 0.5.
Turning to G10C A57G A65U, the yeast fitness was at most 0.5.
For the variant G10C A45U C49G C60A, the yeast fitness was at most 0.5.
Turning to G10A U28C C61U C66G, the yeast fitness is at most 0.5.
The figure for G10A G44A U54C C61U A69C is 0.638; for G10C A15C A43C it is at most 0.5; for G10A C30U C34U A42G A57C it is at most 0.5.
Regarding G10A G48C, the yeast fitness came out at 0.733.
Then G10C A14C A15C A43U, with at most 0.5; and G10A G18A C27G A37G G38A, with at most 0.5.
In the case of G10A C33U U59C, the yeast fitness was at most 0.5.
Take G10A G38C A57G: the yeast fitness was at most 0.5.
The figure for G10A C30U G41A A69C is 0.548.
Then G10C C22U C49U A70G, with at most 0.5; and G10C A14U U19A C22U C62U, with at most 0.5; and G10A U35G A37U U47C A70G, with at most 0.5.
Then G10C A14G C24A, with at most 0.5.
For the variant G10A G23C C29U A36C C49G A70U, the yeast fitness was found to be 0.542.
Then G10A U13C A40C, with at most 0.5.
The figure for G10C A15G U35A G44A C61A U64C is at most 0.5.
In the case of G10A C31U A37G, the yeast fitness stood at 0.796.
The figure for G10C C11G C24G G67A is at most 0.5; for G10C C24A C46U it is at most 0.5.
Then G10C A15G C61A, with at most 0.5; and G10C A15C C29G G48A, with 0.643; and G10A U13A C24U A65C, with at most 0.5.
Regarding G10A C30A C62A, the yeast fitness was at most 0.5.
The figure for G10A G23C C29U A36C C49G is 0.53; for G10C A45U U53G it is at most 0.5; for G10A G18A C27G A37G G38A A57U it is at most 0.5.
The figure for G10A U13C is 0.658.
Then G10C A14G A36U, with at most 0.5; and G10A U16A G17A U32A A42U G48C, with at most 0.5; and G10C A15U A37U, with at most 0.5.
In the case of G10C A14U U28A A57C, the yeast fitness was at most 0.5.
Regarding G10A G39C C62U G63A A70U, the yeast fitness is at most 0.5.
Then G10A G17C C30G C33G C61A A69U A70G, with at most 0.5.
The figure for G10C A14U G25A C27U U53C A70G is 0.536; for G10A U19A G44C U54G C55U it is at most 0.5; for G10A G17A U59G C62U it is at most 0.5.
With G10A C55G C60A C66A A69U, the yeast fitness is at most 0.5.
The figure for G10A G17A U35G A36G A40C A57C C62A is at most 0.5.
The figure for G10C A14C G52C is at most 0.5; for G10A U16A G63A it is at most 0.5; for G10C A14U U19A C22U it is 0.505.
The figure for G10A G17A A36G A40C A57C C62A is at most 0.5; for G10C A21G G56A it is at most 0.5.
For the variant G10A C60A, the yeast fitness worked out at 0.691.
Take G10A U16A U64A: the yeast fitness amounted to 0.544.
The figure for G10A U54C C61G is at most 0.5; for G10C A14U C62U A69C it is at most 0.5.
With G10A G25A, the yeast fitness stood at 0.862.
Then G10C A20U G41U A57U, with at most 0.5.
Then G10A U13A C24U, with 0.599; and G10A G18A A36G U53A A70G, with at most 0.5; and G10C A37U A45G C66U, with at most 0.5.
On to G10C A21C C27A C34A C49G A65G, for which the yeast fitness was at most 0.5.
Then G10C A14C G18A, with at most 0.5.
The figure for G10A C49A C61U is at most 0.5.
The figure for G10C A69U is 0.661; for G10C C11G C55G C62U it is 0.62; for G10C A40U it is 0.635.
As for G10A G25A U47C, the yeast fitness was at most 0.5.
The figure for G10C A43U G48A G51A is at most 0.5; for G10A G41C it is 0.717.
The figure for G10A G41A is 0.661; for G10C A40G C62G it is at most 0.5.
The figure for G10A G25C C49G is 0.603; for G10C A20G U26C C46U it is at most 0.5; for G10A C55G G58A it is at most 0.5.
Consider G10C A14U G25A C27U U53C, for which the yeast fitness is at most 0.5.
Then G10C A15U C29G C46U G51C, with at most 0.5; and G10A G18A C62U, with at most 0.5.
Consider G10A C30U C34U A42G A69C A70G, for which the yeast fitness was at most 0.5.
Then G10C C11A G18C C24U C66U, with 0.529.

Source of the values: the RNAGym collection of RNA variant scans (doi:10.1126/science.aae0568).
